{"data": "Published values of several laboratories", "MAOB": "Amine oxidase [flavin-containing] B (MAOB, Homo sapiens, UniProt P27338)", "MMP9 Q279R": "Matrix metalloproteinase-9 (MMP9, Homo sapiens, UniProt P14780, Q279R)", "CTSV": "Cathepsin L2 (CTSV, Homo sapiens, UniProt O60911)"}
{"SMILES": "CN1CCN(CCCCOc2ccc3occc(=O)c3c2)CC1", "target": "MAOB", "assay": "enzyme activity, inhibitor, fluorescence", "conditions": "10 µM", "inhibition [%]": 20}
{"SMILES": "COc1ccc(S(=O)(=O)N(CC(=O)NO)CC(C)C)cc1", "target": "MMP9 Q279R", "assay": "enzyme activity, inhibitor", "conditions": "0.1 µM", "inhibition [%]": 96}
{"SMILES": "CN(CCN1CCC(OC(=O)Nc2ccccc2-c2ccccc2)CC1)C(=O)c1ccc(CN2CCC(C(N)=O)CC2)cc1", "target": "MAOB", "assay": "enzyme activity, inhibitor", "conditions": "1 µM", "inhibition [%]": -2}
{"SMILES": "COCc1c(-c2cc3cc(C)cc(OC)c3s2)c2c(N)ncnn2c1CN1CCNC(=O)C1", "target": "Endothelin receptor type B (EDNRB, Homo sapiens, UniProt P24530)", "assay": "ligand displacement, radioligand", "conditions": "10 µM", "inhibition [%]": -1}
{"SMILES": "O=C(Nc1cccnn1)N1CCN([C@@H]2CCOc3cc(C(F)(F)F)ccc32)CC1", "target": "Matrix metalloproteinase-9 (MMP9, Homo sapiens, UniProt P14780)", "assay": "enzyme activity, inhibitor", "conditions": "20 µM", "inhibition [%]": 8}
{"SMILES": "CCOC(=O)c1ccc(OC(=O)CCCCCNC(=N)N)cc1", "target": "CTSV", "assay": "enzyme activity, inhibitor", "conditions": "10 µM", "inhibition [%]": 3}
{"SMILES": "Cc1ccc(OP(=O)(Oc2ccc(C)cc2)Oc2ccc(C)cc2)cc1", "target": "Cholinesterase (Bche, Mus musculus, UniProt Q03311)", "assay": "enzyme activity, inhibitor", "system": "mouse", "conditions": "oral, 240 mg/kg", "inhibition [%]": 20}
{"SMILES": "O=c1ccoc2ccc(OCCCCN3CCCCC3)cc12", "target": "MAOB", "assay": "enzyme activity, inhibitor, fluorescence", "conditions": "10 µM", "inhibition [%]": 63}
{"SMILES": "N=C(N)c1ccc2cc(OC(=O)c3ccc(N=C(N)N)cc3)ccc2c1", "target": "MMP9 Q279R", "assay": "enzyme activity, inhibitor", "conditions": "10 µM", "inhibition [%]": 11}
{"SMILES": "COc1cc(Nc2ncc(F)c(Nc3ccc4c(n3)NC(=O)C(C)(C)O4)n2)cc(OC)c1OC", "target": "NUAK family SNF1-like kinase 2 (NUAK2, Homo sapiens, UniProt Q9H093)", "assay": "binding, competition with immobilised ligand", "conditions": "10 µM", "inhibition [%]": 97}
{"SMILES": "CC(C)C[C@H](NC(=O)[C@H]1O[C@@H]1C(=O)O)C(=O)NCCCCN=C(N)N", "target": "CTSV", "assay": "enzyme activity, inhibitor", "conditions": "0.5 µM", "inhibition [%]": 94}
{"SMILES": "CN1CCN(CCCOc2ccc3occc(=O)c3c2)CC1", "target": "MAOB", "assay": "enzyme activity, inhibitor, fluorescence", "conditions": "10 µM", "inhibition [%]": 20}
{"SMILES": "C[C@H](C(=O)N[C@H]1COc2ccccc2[C@@H]1S(C)(=O)=O)c1ccc(F)cc1", "target": "MAOB", "assay": "enzyme activity, inhibitor", "conditions": "10 µM", "inhibition [%]": 11}
